Measured values taken from ChEMBL document CHEMBL4138242, “Synthesis and antibacterial evaluation of novel cationic chalcone derivatives possessing broad spectrum antibacterial activity” (Eur J Med Chem, 2018).
Active and inactive are the calls of the source.

Columns and labels:
Staphylococcus aureus [1] = experiment: Antibacterial activity against methicillin-resistant Staphylococcus aureus clinical isolate 1-may after 16 to 20 hrs by broth microdilution method; type: functional
Method in brief: (§1)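 CLSI broth microdilution in Mueller-Hinton broth. A 4-6 h culture was diluted to about 10⁶ CFU/mL and mixed 1:1 with compound dilutions prepared at 256 to 0.5 µg/mL from aqueous stocks. Plates were incubated at 37 °C for 16-20 h and read visually for MIC. Each concentration was run in duplicate, and the experiment was repeated at least twice. Vancomycin and meropenem were comparators.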

Staphylococcus aureus [2] = experiment: Disruption of 24 hrs cultured Staphylococcus aureus ATCC 29213 biofilm assessed as cell viability in biofilm at 2 ug/ml after 24 hrs by crystal violet staining-based assay (reference value: 15.96 log10CFU/ml); type: functional
Staphylococcus aureus [3] = experiment: Antibacterial activity against methicillin-resistant Staphylococcus aureus clinical isolate 20131012632sau after 16 to 20 hrs by broth microdilution method; type: functional; method in brief: as §1
Klebsiella pneumoniae [4] = experiment: Antibacterial activity against drug-resistant carbapenemase producing Klebsiella pneumoniae clinical isolate KP-14-45 after 16 to 20 hrs by broth microdilution method; type: functional; method in brief: as §1
Staphylococcus aureus [5] = experiment: Antibacterial activity against methicillin-resistant Staphylococcus aureus clinical isolate 1207007 after 16 to 20 hrs by broth microdilution method; type: functional; method in brief: as §1
Klebsiella pneumoniae [6] = experiment: Antibacterial activity against drug-resistant carbapenemase producing Klebsiella pneumoniae clinical isolate KP-14-8 after 16 to 20 hrs by broth microdilution method; type: functional; method in brief: as §1
Staphylococcus aureus [7] = experiment: Antibacterial activity against methicillin-resistant Staphylococcus aureus clinical isolate 1208143 after 16 to 20 hrs by broth microdilution method; type: functional; method in brief: as §1
Staphylococcus aureus [8] = experiment: Disruption of 24 hrs cultured Staphylococcus aureus ATCC 29213 biofilm assessed as cell viability in biofilm at 32 ug/ml after 24 hrs by crystal violet staining-based assay (reference value: 15.96 log10CFU/ml); type: functional
Staphylococcus aureus [9] = experiment: Ratio of MBC99.9 for methicillin-resistant Staphylococcus aureus in presence of 50% sheep serum to MBC99.9 for methicillin-resistant Staphylococcus aureus ATCC 29213 in presence of 50% sheep plasma; type: functional
Method in brief: (§2)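 MRSA at 10⁵ CFU/mL in 50% MHB plus 50% sheep serum, plasma or defibrinated blood; serum and plasma were obtained by centrifugation at 3,500 rpm for 10 min. Aqueous dilutions prepared at 512-4 µg/mL were added 1:3 to the suspension and incubated for 20-24 h at 37 °C. Well contents (20 µL) were plated on MHA for 20-24 h, and MBC was the concentration giving no colonies.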

Staphylococcus aureus [10] = experiment: Antibacterial activity against methicillin-resistant Staphylococcus aureus clinical isolate 1104060 after 16 to 20 hrs by broth microdilution method; type: functional; method in brief: as §1
Escherichia coli [11] = experiment: Antibacterial activity against drug-resistant NDM1 producing Escherichia coli clinical isolate Ecl-13-62 after 16 to 20 hrs by broth microdilution method; type: functional; method in brief: as §1
Escherichia coli [12] = experiment: Antibacterial activity against drug-resistant NDM1 producing Escherichia coli clinical isolate KP-13-58 after 16 to 20 hrs by broth microdilution method; type: functional; method in brief: as §1
Klebsiella pneumoniae [13] = experiment: Antibacterial activity against drug-resistant carbapenemase producing Klebsiella pneumoniae clinical isolate KP-14-3 after 16 to 20 hrs by broth microdilution method; type: functional; method in brief: as §1
Klebsiella pneumoniae [14] = experiment: Antibacterial activity against drug-resistant carbapenemase producing Klebsiella pneumoniae clinical isolate KP-14-18 after 16 to 20 hrs by broth microdilution method; type: functional; method in brief: as §1
Staphylococcus aureus [15] = experiment: Bactericidal activity against methicillin-resistant Staphylococcus aureus in presence of 50% sheep serum after 20 to 24 hrs; type: functional; details: read-out: MBC99.9; method in brief: as §2
Escherichia coli [16] = experiment: Antibacterial activity against drug-resistant NDM1 producing Escherichia coli clinical isolate EC-13-49 after 16 to 20 hrs by broth microdilution method; type: functional; method in brief: as §1
Staphylococcus aureus [17] = experiment: Antibacterial activity against Staphylococcus aureus ATCC 29213 at sub MIC after 20 passages; type: functional, organism-based
Method in brief: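 The MIC was first measured by broth microdilution. Cells grown at MIC/2 were then carried into a fresh MIC assay after each 24 h, repeated over 20 serial passages. Norfloxacin (S. aureus) and colistin (E. coli) served as control antibiotics. Resistance was defined as a >4-fold rise over the original MIC.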

Staphylococcus aureus [18] = experiment: Disruption of 24 hrs cultured Staphylococcus aureus ATCC 29213 biofilm assessed as cell viability in biofilm at 16 ug/ml after 24 hrs by crystal violet staining-based assay (reference value: 15.96 log10CFU/ml); type: functional
Staphylococcus aureus [19] = experiment: Disruption of 24 hrs cultured Staphylococcus aureus ATCC 29213 biofilm assessed as cell viability in biofilm at 4 ug/ml after 24 hrs by crystal violet staining-based assay (reference value: 15.96 log10CFU/ml); type: functional
Escherichia coli [20] = experiment: Antibacterial activity against drug-resistant NDM1 producing Escherichia coli clinical isolate EC-14-54 after 16 to 20 hrs by broth microdilution method; type: functional; method in brief: as §1
Staphylococcus aureus [21] = experiment: Antibacterial activity against methicillin-resistant Staphylococcus aureus clinical isolate 1105183 cono7 after 16 to 20 hrs by broth microdilution method; type: functional; method in brief: as §1
Klebsiella pneumoniae [22] = experiment: Antibacterial activity against drug-resistant carbapenemase producing Klebsiella pneumoniae clinical isolate KP-14-2 after 16 to 20 hrs by broth microdilution method; type: functional; method in brief: as §1
Klebsiella pneumoniae [23] = experiment: Antibacterial activity against drug-resistant carbapenemase producing Klebsiella pneumoniae clinical isolate KP-13-45 after 16 to 20 hrs by broth microdilution method; type: functional; method in brief: as §1
Staphylococcus aureus [24] = experiment: Antibacterial activity against methicillin-resistant Staphylococcus aureus clinical isolate 20130911034sau after 16 to 20 hrs by broth microdilution method; type: functional; method in brief: as §1
Staphylococcus aureus [25] = experiment: Antibacterial activity against methicillin-resistant Staphylococcus aureus clinical isolate 0906202 after 16 to 20 hrs by broth microdilution method; type: functional; method in brief: as §1
Escherichia coli [26] = experiment: Induction of inner membrane permeabilization in Escherichia coli ATCC 25922 at 10 to 20 ug/ml measured every 2 mins for 12 mins by propidium iodide staining-based fluorescence assay; type: functional, organism-based
Method in brief: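 Mid-log cells (~10⁸ CFU/mL) were suspended in PBS (S. aureus) or HEPES/glucose/KCl (E. coli). They were preincubated with propidium iodide for 30 min (S. aureus) or 40 min (E. coli), and baseline fluorescence was read for 8 min. Compound was added to 20 µg/mL final, and fluorescence (ex 535/em 617 nm) was read every 2 min for 12 min.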

Klebsiella pneumoniae [27] = experiment: Antibacterial activity against drug-resistant carbapenemase producing Klebsiella pneumoniae clinical isolate KP-13-54 after 16 to 20 hrs by broth microdilution method; type: functional; method in brief: as §1
Klebsiella pneumoniae [28] = experiment: Antibacterial activity against drug-resistant carbapenemase producing Klebsiella pneumoniae clinical isolate EC-13-23 after 16 to 20 hrs by broth microdilution method; type: functional; method in brief: as §1
Escherichia coli [29] = experiment: Antibacterial activity against drug-resistant NDM1 producing Escherichia coli clinical isolate Ecl-14-59 after 16 to 20 hrs by broth microdilution method; type: functional; method in brief: as §1
Klebsiella pneumoniae [30] = experiment: Antibacterial activity against drug-resistant carbapenemase producing Klebsiella pneumoniae clinical isolate KP-13-55 after 16 to 20 hrs by broth microdilution method; type: functional; method in brief: as §1
Escherichia coli [31] = experiment: Antibacterial activity against Escherichia coli ATCC 25922 after 16 to 20 hrs by broth microdilution method; type: functional
Method in brief: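 Broth microdilution per CLSI. Bacteria grown 4-6 h (about 10⁸ CFU/mL), then diluted to about 10⁶ CFU/mL. Medium: Mueller-Hinton broth, except Luria-Bertani broth for E. coli. Compounds in sterile water, twofold series 256-0.5 µg/mL, mixed 1:1 with inoculum, 37 °C for 16-20 h. MIC is the lowest concentration without visible growth. Duplicate wells; experiment repeated at least twice.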

Question: What does the source list for `CCCCCCCC[N+](C)(C)CC(=O)Nc1ccc(C(=O)/C=C/c2ccccc2F)cc1.[Cl-]`?
Answer: MIC (Staphylococcus aureus [1]): 1 mg/L; Activity (Staphylococcus aureus [2]): 13.93 log10CFU/ml; MIC (Staphylococcus aureus [3]): 2 mg/L; MIC (Klebsiella pneumoniae [4]): 8 mg/L; MIC (Staphylococcus aureus [5]): 0.25 mg/L; MIC (Klebsiella pneumoniae [6]): 4 mg/L; MIC (Staphylococcus aureus [7]): 1 mg/L; Activity (Staphylococcus aureus [8]): 9.59 log10CFU/ml; Ratio (Staphylococcus aureus [9]): 2; MIC (Staphylococcus aureus [10]): 8 mg/L; MIC (Escherichia coli [11]): 4 mg/L; MIC (Escherichia coli [12]): 1 mg/L; MIC (Klebsiella pneumoniae [13]): 8 mg/L; MIC (Klebsiella pneumoniae [14]): 16 mg/L; MBC (Staphylococcus aureus [15]): 32 mg/L; MIC (Escherichia coli [16]): 4 mg/L; Activity (Staphylococcus aureus [17]): Active; Activity (Staphylococcus aureus [18]): 10.95 log10CFU/ml; Activity (Staphylococcus aureus [19]): 12.93 log10CFU/ml; MIC (Escherichia coli [20]): 16 mg/L; MIC (Staphylococcus aureus [21]): 1 mg/L; MIC (Klebsiella pneumoniae [22]): 16 mg/L; MIC (Klebsiella pneumoniae [23]): 4 mg/L; MIC (Staphylococcus aureus [24]): 0.5 mg/L; MIC (Staphylococcus aureus [25]): 4 mg/L; Activity (Escherichia coli [26]): Active; MIC (Klebsiella pneumoniae [27]): 4 mg/L; MIC (Klebsiella pneumoniae [28]): 4 mg/L; MIC (Escherichia coli [29]): 16 mg/L; MIC (Klebsiella pneumoniae [30]): 16 mg/L; MIC (Escherichia coli [31]): 2 mg/L
